In ChEMBL document CHEMBL1140035, “4"-Benzoylureido-TSAO derivatives as potent and selective non-nucleoside HCMV inhibitors. Structure-activity relationship and mechanism of antiviral action” (J Med Chem, 2008):

What was measured:
[1] = Cytotoxicity against HEL cells assessed as reduction in cell growth after 3 days; assay type: cell-based; conditions: human
Procedure, shortened: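 HEL cells were seeded at 5 × 10³ cells/well and allowed to proliferate for 24 h. Compound-containing medium was then added at several concentrations for 3 days at 37 °C. Cells were counted with a Coulter counter. CC50, the concentration reducing cell growth by 50% versus untreated controls, was read from plots of cell number (% of control) against concentration.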

[2] = Cytotoxicity against HEL cells assessed as alteration in cell morphology after 3 days; assay type: cell-based; conditions: human
Procedure, shortened: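 Minimum cytotoxic concentration: the lowest compound concentration causing a microscopically detectable alteration of HEL cell morphology.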

Human betaherpesvirus 5 [3] = assay: Antiviral activity against HCMV Davis in HEL cells assessed as reduction of virus-induced cytopathogenicity after 7 days; assay type: functional, organism-based; conditions: Human betaherpesvirus 5, Davis, 168 h
Procedure, shortened: (§1)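 Confluent HEL fibroblasts were infected with strain AD-169 or Davis at 100 PFU/well. After 2 h, residual virus was removed and medium with serial compound concentrations was added, in duplicate. Plates were held 7 days at 37 °C, fixed with ethanol, and scored microscopically for virus-induced cytopathicity. EC50 is the concentration reducing cytopathicity by 50%.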

Human betaherpesvirus 5 [4] = assay: Antiviral activity against HCMV AD169 in HEL cells assessed as reduction of virus-induced cytopathogenicity after 7 days; assay type: functional, organism-based; conditions: Human betaherpesvirus 5, AD169, HEL, 168 h; procedure, shortened: as §1

CCOC(=O)CNC(=O)NC1=CS(=O)(=O)O[C@@]12[C@@H](CO[Si](C)(C)C(C)(C)C)O[C@@H](n1cc(C)c(=O)n(C)c1=O)[C@@H]2O[Si](C)(C)C(C)(C)C
CC50 at 72 h [1]: 13 µM
MCC at 72 h [2]: 16 µM
EC50 (Human betaherpesvirus 5 [3]): > 3.2 µM
EC50 (Human betaherpesvirus 5 [4]): > 3.2 µM

Cc1cn([C@@H]2O[C@H](COCc3ccccc3)[C@@]3(OS(=O)(=O)C=C3NC(=O)NC(=O)c3ccccc3)[C@H]2O[Si](C)(C)C(C)(C)C)c(=O)n(C)c1=O
CC50 at 72 h [1]: > 50 µM
MCC at 72 h [2]: > 50 µM
EC50 (Human betaherpesvirus 5 [3]): > 50 µM
EC50 (Human betaherpesvirus 5 [4]): > 50 µM

Cc1cn([C@@H]2O[C@H](CO)[C@@]3(OS(=O)(=O)C=C3NC(=O)NC(=O)c3ccccc3)[C@H]2O)c(=O)n(C)c1=O
CC50 at 72 h [1]: > 50 µM
MCC at 72 h [2]: 100 µM
EC50 (Human betaherpesvirus 5 [3]): > 100 µM
EC50 (Human betaherpesvirus 5 [4]): > 100 µM

Cc1cn([C@@H]2O[C@H](COC(=O)c3ccccc3)[C@@]3(OS(=O)(=O)C=C3NC(=O)NC(=O)c3ccccc3)[C@H]2O[Si](C)(C)C(C)(C)C)c(=O)n(C)c1=O
CC50 at 72 h [1]: 100 µM
MCC at 72 h [2]: ≥ 5 µM
EC50 (Human betaherpesvirus 5 [3]): 2.2 µM
EC50 (Human betaherpesvirus 5 [4]): 2.2 µM

Cc1cn([C@@H]2O[C@H](CO)[C@@]3(OS(=O)(=O)C=C3NC(=O)NC(=O)c3ccccc3)[C@H]2O[Si](C)(C)C(C)(C)C)c(=O)n(C)c1=O
CC50 at 72 h [1]: 16 µM
MCC at 72 h [2]: 20 µM
EC50 (Human betaherpesvirus 5 [3]): > 4 µM
EC50 (Human betaherpesvirus 5 [4]): > 4 µM

Cc1cn([C@@H]2O[C@H](CO[Si](C(C)C)(C(C)C)C(C)C)[C@@]3(OS(=O)(=O)C=C3NC(=O)NC(=O)c3ccccc3)[C@H]2O[Si](C)(C)C(C)(C)C)c(=O)n(C)c1=O
CC50 at 72 h [1]: > 100 µM
MCC at 72 h [2]: ≥ 100 µM
EC50 (Human betaherpesvirus 5 [3]): 4.2 µM
EC50 (Human betaherpesvirus 5 [4]): 6.3 µM

CCOC(=O)NC(=O)NC1=CS(=O)(=O)O[C@@]12[C@@H](CO[Si](C)(C)C(C)(C)C)O[C@@H](n1cc(C)c(=O)n(C)c1=O)[C@@H]2O[Si](C)(C)C(C)(C)C
CC50 at 72 h [1]: 14 µM
MCC at 72 h [2]: 10 µM
EC50 (Human betaherpesvirus 5 [3]): 2.8 µM
EC50 (Human betaherpesvirus 5 [4]): 2.3 µM

CCNC(=O)NC1=CS(=O)(=O)O[C@@]12[C@@H](CO[Si](C)(C)C(C)(C)C)O[C@@H](n1cc(C)c(=O)n(C)c1=O)[C@@H]2O[Si](C)(C)C(C)(C)C
CC50 at 72 h [1]: 10 µM
MCC at 72 h [2]: ≥ 3.2 µM
EC50 (Human betaherpesvirus 5 [3]): 2 µM
EC50 (Human betaherpesvirus 5 [4]): 1.8 µM

CC(C)(C)[Si](C)(C)OCCC1(CO[Si](C)(C)C(C)(C)C)OS(=O)(=O)C=C1NC(=O)NC(=O)c1ccccc1 (stereo not given)
CC50 at 72 h [1]: > 100 µM
MCC at 72 h [2]: > 100 µM
EC50 (Human betaherpesvirus 5 [3]): > 100 µM
EC50 (Human betaherpesvirus 5 [4]): > 100 µM

Cc1cn([C@@H]2O[C@H](CO[Si](C)(C)C(C)(C)C)[C@@]3(OS(=O)(=O)C=C3NC(N)=O)[C@H]2O[Si](C)(C)C(C)(C)C)c(=O)n(C)c1=O
CC50 at 72 h [1]: 11 µM
MCC at 72 h [2]: 16 µM
EC50 (Human betaherpesvirus 5 [3]): 2 µM
EC50 (Human betaherpesvirus 5 [4]): > 3.2 µM

CC(=O)N[C@@H]1O[C@H](CO[Si](C)(C)C(C)(C)C)[C@@]2(OS(=O)(=O)C=C2NC(=O)NC(=O)c2ccccc2)[C@H]1O[Si](C)(C)C(C)(C)C
CC50 at 72 h [1]: > 100 µM
MCC at 72 h [2]: 100 µM
EC50 (Human betaherpesvirus 5 [3]): > 20 µM
EC50 (Human betaherpesvirus 5 [4]): > 20 µM

Cc1cn([C@@H]2O[C@H](CO[Si](C)(C)C(C)(C)C)[C@@]3(OS(=O)(=O)C=C3NC(=O)Nc3ccccc3)[C@H]2O[Si](C)(C)C(C)(C)C)c(=O)n(C)c1=O
CC50 at 72 h [1]: 1.3 µM
MCC at 72 h [2]: 1.4 µM
EC50 (Human betaherpesvirus 5 [3]): 0.38 µM
EC50 (Human betaherpesvirus 5 [4]): ≥ 0.14 µM

Cc1cn([C@@H]2O[C@H](COC(=O)c3ccccc3)[C@@]3(OS(=O)(=O)C=C3NC(=O)NC(=O)c3ccccc3)[C@H]2O)c(=O)n(C)c1=O
CC50 at 72 h [1]: > 100 µM
MCC at 72 h [2]: > 100 µM
EC50 (Human betaherpesvirus 5 [3]): > 100 µM
EC50 (Human betaherpesvirus 5 [4]): > 100 µM

Cc1cn([C@@H]2O[C@H](CO[Si](C)(C)C(C)(C)C)[C@@]3(OS(=O)(=O)C=C3NC(=O)NC(=O)c3ccccc3)[C@H]2O[Si](C)(C)C(C)(C)C(C)C)c(=O)n(C)c1=O
CC50 at 72 h [1]: ≥ 100 µM
MCC at 72 h [2]: ≥ 100 µM
EC50 (Human betaherpesvirus 5 [3]): 3.9 µM
EC50 (Human betaherpesvirus 5 [4]): 12.1 µM

CC(=O)O[C@H]1[C@H](n2cc(C)c(=O)n(C)c2=O)O[C@H](COC(=O)c2ccccc2)[C@@]12OS(=O)(=O)C=C2NC(=O)NC(=O)c1ccccc1
CC50 at 72 h [1]: > 100 µM
MCC at 72 h [2]: > 100 µM
EC50 (Human betaherpesvirus 5 [3]): > 100 µM
EC50 (Human betaherpesvirus 5 [4]): > 100 µM
